Published values of several laboratories.
UGT1A6: UDP-glucuronosyltransferase 1A6 (UGT1A6, Homo sapiens, UniProt P19224)

CCN(CC)CCCC(C)Nc1ccnc2cc(Cl)ccc12 (stereo not shown)
haemolysis (haemolysis; human; 10 mM, 45 min): 15.4%

Oc1ccc(Cl)cc1C=NNc1nc(-c2ccc(F)cc2)cs1
haemolysis (haemolysis; human; 10 µM, 30 min, pH 7.4): 3.11%

CCOP(=O)(OCC)[C@@H]1C[C@H](n2cc(Cn3ccc(NC(C)=O)nc3=O)nn2)ON1C (racemic)
CC50 (HeLa; cell growth or viability; 72 h): > 250 µM

Cc1cc(C)cc(-n2cc(CN3CCN(C(=O)c4c(C)nc5ccc(Cl)cn45)CC3)nn2)c1
CC50 (HeLa; cell growth or viability, resazurin): > 100 µM

CCOP(=O)(OCC)[C@@H]1C[C@@H](n2cc(C(=O)OC)nn2)ON1C (relative stereo)
CC50 (HEL; cell growth or viability; 72 h): > 100 µM

Cc1ccn2c(C(=O)N3CCN(CCn4cc(C5CC5)nn4)CC3)c(C)nc2c1
CC50 (HeLa; cell growth or viability, resazurin): > 100 µM

COc1c(F)cccc1C=NNc1nc(-c2ccc(F)cc2)cs1
haemolysis (haemolysis; human; 100 µM, 30 min, pH 7.4): 36.6%

Cc1ccn2c(C(=O)N3CCN(Cc4cn(-c5cccc([N+](=O)[O-])c5)nn4)CC3)c(C)nc2c1
CC50 (HeLa; cell growth or viability, resazurin): > 100 µM

OC(Cn1cncn1)(Cn1cncn1)c1ccc(F)cc1F
haemolysis (haemolysis; human; 1 µg/mL, 1 h): 3.39%

Cc1ccn2c(C(=O)N3CCN(CCn4cc(-c5ccc(C(C)(C)C)cc5)nn4)CC3)c(C)nc2c1
CC50 (HeLa; cell growth or viability, resazurin): > 100 µM

CCOP(=O)(OCC)[C@@H]1C[C@@H](n2cc(Cn3cc(C)c(=O)[nH]c3=O)nn2)ON1C (racemic)
CC50 (HeLa; cell growth or viability; 72 h): > 250 µM

COc1ccc(S(=O)(=O)Nc2c(C(=O)Nc3c(C(=O)O)cc(OC)c(OC)c3OC)cc(OC)c(OC)c2OC)cc1
IC50 (HeLa; cell growth or viability, XTT; 72 h): 95 µM

CCOP(=O)(OCC)[C@@H]1C[C@@H](n2cc(-c3ccccc3)nn2)ON1C (racemic)
CC50 (HeLa; cell growth or viability; 72 h): > 250 µM

Cc1nc2ccc(Cl)cn2c1C(=O)N1CCN(Cc2cn(-c3cccc(C(F)(F)F)c3)nn2)CC1
CC50 (HeLa; cell growth or viability, resazurin): > 100 µM

Fc1ccc(-c2csc(NN=Cc3cccs3)n2)cc1
haemolysis (haemolysis; human; 100 µM, 30 min, pH 7.4): 61.4%

Cc1nc2ccc(Cl)cn2c1C(=O)N1CCN(Cc2cn(-c3ccc([N+](=O)[O-])cc3)nn2)CC1
CC50 (HeLa; cell growth or viability, resazurin): > 100 µM

Fc1ccc(-c2csc(NN=Cc3ccc(C(F)(F)F)cc3)n2)cc1
haemolysis (haemolysis; human; 50 µM, 30 min, pH 7.4): 25.7%

CC(=O)c1cc(C(=O)N[C@@H](C)Cn2ccc(-c3ccc(C#N)c(Cl)c3)n2)[nH]n1
IC50 (UGT1A6; enzyme activity, inhibitor; human, liver microsomes): > 50 µM

C[C@@H]1[C@H](O)[C@@H](C)/C=C/C=C/C=C/C=C/C=C/C=C/C=C/[C@H](O[C@@H]2O[C@H](C)[C@@H](O)[C@H](N)[C@@H]2O)C[C@@H]2O[C@](O)(C[C@@H](O)C[C@@H](O)[C@H](O)CC[C@@H](O)C[C@@H](O)CC(=O)O[C@H]1C)C[C@H](O)[C@H]2C(=O)O
haemolysis (haemolysis; human; 4 µg/mL, 1 h): 93.2%

COc1cccc(-n2cc(CN3CCN(C(=O)c4c(C)nc5ccc(Cl)cn45)CC3)nn2)c1
CC50 (HeLa; cell growth or viability, resazurin): > 100 µM

CCOc1ccccc1C=NNc1nc(-c2ccc(F)cc2)cs1
haemolysis (haemolysis; human; 50 µM, 30 min, pH 7.4): 16.8%

COc1cccc(-n2cc(CN3CCN(C(=O)c4c(C)nc5cc(C)ccn45)CC3)nn2)c1
CC50 (HeLa; cell growth or viability, resazurin): > 100 µM

CC(CCc1ccccc1)=NNc1nc(-c2ccc(F)cc2)cs1
haemolysis (haemolysis; human; 50 µM, 30 min, pH 7.4): 8.38%

C=CC(=O)N(C)CCOc1c(N)ncnc1-c1cc(F)cc(NC(=O)c2ccc(C3CC3)cc2F)c1C
Km (Cytochrome P450 2B6 (CYP2B6, Homo sapiens, UniProt P20813); enzyme activity, substrate; 10 min, pH 7.4): 1.3 µM

Fc1ccc(-c2csc(NN=Cc3ccccc3C(F)(F)F)n2)cc1
haemolysis (haemolysis; human; 10 µM, 30 min, pH 7.4): 4.43%

COc1ccc(S(=O)(=O)Nc2cc(OC)c(NC(=O)CCCl)cc2OC)cc1
IC50 (HeLa; cell growth or viability, XTT; 72 h): 16 µM

CCOP(=O)(OCC)[C@@H]1C[C@@H](n2cc(Cn3ccc(=O)[nH]c3=O)nn2)ON1C (racemic)
CC50 (HeLa; cell growth or viability; 72 h): ≥ 250 µM

C[C@@H](Cn1ccc(-c2ccc(C#N)c(Cl)c2)n1)NC(=O)c1cc([C@@H](C)O)[nH]n1
IC50 (UGT1A6; enzyme activity, inhibitor; human, liver microsomes): > 100 µM
